Here are results for four molecules from ChEMBL document CHEMBL5096209, “Structure-Activity Studies of 3,9-Diazaspiro[5.5]undecane-Based γ-Aminobutyric Acid Type A Receptor Antagonists with Immunomodulatory Effect” (J Med Chem, 2021).

Broadly, the Ki is a measure of affinity in units of concentration, obtained from inhibition or displacement.

Experiment [1] deals with Gamma-aminobutyric acid receptor subunit alpha-4/beta-1/delta (Homo sapiens, UniProt O14764+P18505+P48169). The experiment can be described thus: Antagonist activity at recombinant human alpha4beta1delta GABAA receptor expressed in HEK293 Flp-In cells by FMP assay. The class given is cell-based, Flp-In-293. The method in brief: (§1)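 HEK293 Flp-In cells stably expressing human δ subunit, transiently transfected with human α and β subunits (1:1) to form αβδ receptors. Read-out is the FLIPR membrane potential dye ΔRFU, baseline to peak/plateau, with GABA EC80 as agonist. Four-parameter fit of concentration–inhibition curves gives IC50, from at least three independent experiments.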
Chain of Gamma-aminobutyric acid receptor subunit alpha-4/beta-1/delta (P48169 whole entry): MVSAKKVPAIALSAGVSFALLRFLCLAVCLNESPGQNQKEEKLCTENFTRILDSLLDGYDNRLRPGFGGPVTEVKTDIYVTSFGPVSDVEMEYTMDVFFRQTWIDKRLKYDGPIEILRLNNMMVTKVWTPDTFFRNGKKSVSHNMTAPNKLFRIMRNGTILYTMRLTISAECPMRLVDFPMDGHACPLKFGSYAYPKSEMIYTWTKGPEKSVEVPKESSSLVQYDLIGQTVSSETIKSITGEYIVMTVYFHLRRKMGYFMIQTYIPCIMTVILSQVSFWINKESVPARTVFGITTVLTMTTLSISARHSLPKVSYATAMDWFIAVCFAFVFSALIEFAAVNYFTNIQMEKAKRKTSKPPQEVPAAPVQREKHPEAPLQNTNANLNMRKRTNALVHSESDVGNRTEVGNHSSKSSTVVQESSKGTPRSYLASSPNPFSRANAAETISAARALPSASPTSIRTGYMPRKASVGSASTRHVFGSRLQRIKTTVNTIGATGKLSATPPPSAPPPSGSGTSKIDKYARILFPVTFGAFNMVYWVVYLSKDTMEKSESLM
Chain of Gamma-aminobutyric acid receptor subunit alpha-4/beta-1/delta (O14764 whole entry): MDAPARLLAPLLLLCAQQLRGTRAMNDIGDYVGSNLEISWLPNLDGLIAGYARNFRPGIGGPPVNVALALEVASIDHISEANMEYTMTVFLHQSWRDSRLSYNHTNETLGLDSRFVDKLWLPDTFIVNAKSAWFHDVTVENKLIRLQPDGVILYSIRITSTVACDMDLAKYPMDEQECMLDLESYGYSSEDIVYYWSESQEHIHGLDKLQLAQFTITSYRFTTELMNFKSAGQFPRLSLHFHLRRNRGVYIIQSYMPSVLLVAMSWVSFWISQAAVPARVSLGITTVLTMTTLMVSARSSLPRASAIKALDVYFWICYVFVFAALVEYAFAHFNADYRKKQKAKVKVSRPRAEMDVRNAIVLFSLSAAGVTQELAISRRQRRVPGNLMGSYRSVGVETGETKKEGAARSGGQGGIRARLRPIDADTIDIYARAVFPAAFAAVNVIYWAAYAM
Chain of Gamma-aminobutyric acid receptor subunit alpha-4/beta-1/delta (P18505 whole entry): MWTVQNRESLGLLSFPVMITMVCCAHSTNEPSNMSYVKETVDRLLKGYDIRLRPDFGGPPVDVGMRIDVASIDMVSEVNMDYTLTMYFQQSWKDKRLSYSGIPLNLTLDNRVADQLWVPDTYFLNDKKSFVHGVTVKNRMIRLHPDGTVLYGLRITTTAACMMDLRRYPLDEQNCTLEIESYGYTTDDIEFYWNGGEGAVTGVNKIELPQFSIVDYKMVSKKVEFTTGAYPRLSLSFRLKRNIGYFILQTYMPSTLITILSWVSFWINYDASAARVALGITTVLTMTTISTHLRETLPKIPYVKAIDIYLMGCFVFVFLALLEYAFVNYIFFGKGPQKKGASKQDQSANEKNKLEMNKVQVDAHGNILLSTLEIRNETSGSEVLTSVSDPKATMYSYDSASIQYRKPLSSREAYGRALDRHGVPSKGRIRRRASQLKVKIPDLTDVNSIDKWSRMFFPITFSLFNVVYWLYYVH

The nature of experiment [2]: Antagonist activity at recombinant human alpha6beta2delta GABAA receptor expressed in HEK293 Flp-In cells by FMP assay. The class given is cell-based, Flp-In-293. The method in brief:
as §1

Experiment [3] has as its target T1, Gamma-aminobutyric acid receptor subunit alpha-5/beta-2/gamma-2 (Homo sapiens, UniProt P18507+P31644+P47870).
T1 sequence (P47870 whole entry): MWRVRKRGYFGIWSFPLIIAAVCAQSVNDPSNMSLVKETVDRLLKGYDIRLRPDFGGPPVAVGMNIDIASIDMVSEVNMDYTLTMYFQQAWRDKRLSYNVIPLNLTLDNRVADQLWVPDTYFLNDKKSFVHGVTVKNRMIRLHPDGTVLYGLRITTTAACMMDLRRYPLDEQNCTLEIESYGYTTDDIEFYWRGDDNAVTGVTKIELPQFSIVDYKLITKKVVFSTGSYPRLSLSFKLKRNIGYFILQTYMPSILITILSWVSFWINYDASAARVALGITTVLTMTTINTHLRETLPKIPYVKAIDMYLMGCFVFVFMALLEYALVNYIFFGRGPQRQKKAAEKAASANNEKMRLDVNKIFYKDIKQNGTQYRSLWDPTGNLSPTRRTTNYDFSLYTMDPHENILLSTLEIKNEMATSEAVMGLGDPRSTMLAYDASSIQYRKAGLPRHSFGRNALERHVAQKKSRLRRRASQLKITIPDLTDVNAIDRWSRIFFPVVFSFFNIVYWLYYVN
T1 sequence (P18507 whole entry): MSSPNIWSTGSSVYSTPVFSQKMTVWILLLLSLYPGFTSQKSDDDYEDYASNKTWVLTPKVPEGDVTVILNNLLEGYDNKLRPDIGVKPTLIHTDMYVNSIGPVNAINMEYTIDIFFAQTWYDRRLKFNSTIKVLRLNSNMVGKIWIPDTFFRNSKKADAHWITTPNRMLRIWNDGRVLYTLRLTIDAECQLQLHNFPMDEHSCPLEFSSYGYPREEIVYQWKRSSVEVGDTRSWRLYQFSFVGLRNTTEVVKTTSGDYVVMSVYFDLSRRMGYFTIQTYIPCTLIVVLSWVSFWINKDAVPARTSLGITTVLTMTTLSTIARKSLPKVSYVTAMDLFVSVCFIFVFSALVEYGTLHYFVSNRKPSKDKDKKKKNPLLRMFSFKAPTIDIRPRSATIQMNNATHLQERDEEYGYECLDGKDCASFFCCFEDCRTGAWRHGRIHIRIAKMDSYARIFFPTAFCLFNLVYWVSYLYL
T1 sequence (P31644 whole entry): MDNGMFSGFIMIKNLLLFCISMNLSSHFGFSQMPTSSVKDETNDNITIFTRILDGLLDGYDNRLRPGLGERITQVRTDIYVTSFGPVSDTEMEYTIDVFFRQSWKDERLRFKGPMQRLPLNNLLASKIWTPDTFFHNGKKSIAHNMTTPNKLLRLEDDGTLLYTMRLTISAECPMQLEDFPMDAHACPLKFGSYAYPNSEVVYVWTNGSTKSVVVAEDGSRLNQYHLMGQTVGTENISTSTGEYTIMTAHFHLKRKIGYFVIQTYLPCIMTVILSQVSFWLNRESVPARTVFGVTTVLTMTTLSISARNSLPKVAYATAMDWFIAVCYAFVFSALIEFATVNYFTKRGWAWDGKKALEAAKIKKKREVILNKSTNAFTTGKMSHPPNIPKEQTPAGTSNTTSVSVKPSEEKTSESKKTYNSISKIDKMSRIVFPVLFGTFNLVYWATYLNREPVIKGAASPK
The experiment can be described thus: Antagonist activity at human alpha5beta2gamma2 GABAA receptor expressed in HEK cells by FMP assay. The class given is cell-based. The method, boiled down:
(§2)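 Human αβγ2 receptors in HEK293 cells: α1β2γ2 stably expressed, other αβγ2 subtypes transiently transfected into HEK293 Flp-In background cells (α:β:γ 1:1:2). FLIPR membrane potential assay with ΔRFU baseline to peak/plateau and GABA EC80 as agonist. IC50 from a four-parameter fit, at least three independent experiments.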

For experiment [4], the target named is GABA-A receptor; anion channel. The experiment can be described thus: Displacement of [3H]-muscimol from rat cortical synaptic membrane GABAA receptor assessed as inhibition constant by microscint-scintillation method. The format is cell membranes, Cortex. The method, boiled down: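 Rat cortical synaptic membranes, washed repeatedly in 50 mM Tris-HCl pH 7.4, 70–80 μg protein. Incubated at 0 °C with 5 nM [3H]-muscimol (final) and a range of test concentrations, then filtered and counted by scintillation. Nonspecific binding defined with 1.0 mM GABA. IC50 converted to Ki by Cheng–Prusoff, triplicate, three independent experiments.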
Background: In a radioligand displacement assay an active substance lowers the binding of a labelled ligand.

Experiment [5] deals with T1, Gamma-aminobutyric acid receptor subunit alpha-5/beta-2/gamma-2. The experiment can be described thus: Antagonist activity at human alpha5beta2gamma2 GABAA receptor expressed in HEK293 cells by FMP assay. The format is cell-based. The method in brief:
as §2

The test system of experiment [6] is GABAA receptor α4β2δ (human). The experiment can be described thus: Antagonist activity at human alpha4beta2delta GABAA receptor expressed in HEK293 Flp-In cells by FMP assay.
Where [7] appears, read: Homo sapiens, Flp-In-293, read-out: pIC50 (converted).

Regarding `O=C(Nc1cccc(C(=O)N2CCC3(CCNCC3)CC2)c1)c1cccs1`, the IC50 in experiment [1] is 88 nM; in experiment [1] (read-out: pIC50 (converted)), 87.1 nM; in experiment [2] (setting [7]) it was 331 nM; in experiment [2] (flp-in-293), 330 nM; in experiment [3] it was 51 nM; in experiment [3] (read-out: pIC50 (converted)), 51.3 nM.

Regarding `Cc1cccc(C(=O)N2CCC3(CCNCC3)CC2)c1`, the inhibition constant (Ki) in experiment [4] was 180 nM. The IC50 was 540 nM in experiment [5], 537 nM in experiment [5] (read-out: pIC50 (converted)), 251 nM in experiment [6] (setting [7]) and 250 nM in experiment [6] (flp-in-293).

Take `Cc1ccc(C(=O)N2CCC3(CCNCC3)CC2)cc1`: the Ki in experiment [4] was 520 nM. The IC50 in experiment [5] was 1500 nM; in experiment [5] (read-out: pIC50 (converted)), 1450 nM; in experiment [6] (setting [7]) it was 2140 nM; in experiment [6] (flp-in-293), 2150 nM.

`CC(=O)Nc1cccc(C(=O)N2CCC3(CCNCC3)CC2)c1`: the IC50 in experiment [1] was 1030 nM; in experiment [1] (read-out: pIC50 (converted)), 1020 nM; in experiment [2] (setting [7]) it was 4170 nM; in experiment [2] (flp-in-293), 4130 nM; in experiment [3] it was 590 nM; in experiment [3] (read-out: pIC50 (converted)), 589 nM.
